Screening results: PubChem BioAssay, several laboratories
Most compounds without a hit are left out; they make up all but 2.3% or so of the library.
PAFAH1B3 inh – inhibitors of human PAFAH1B3 | recombinant PAFAH1B3, FP-rhodamine probe, fluorescence polarization | Q15102 | actives 0.28% (n = 340,000) | AID 492972 | inhibition, % at 3.39 µM;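 active = inhibition above the screen-wide average of all tested compounds plus 3 SD, cut at about 25% in these data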
PAFAH1B2 FP inh – PAFAH1B2 (human) inhibition; P68402; recombinant PAFAH1B2, FP-rhodamine activity probe, fluorescence polarization; inhibition, % at 3.39 µM; actives 1.2% (n = 340,000); AID 492953;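 active = inhibition above the mean of all tested compounds plus 3 SD, cut at about 24% in these data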
Apaf-1 inh – human Apaf-1 inhibition; reconstituted apoptosome caspase-3 activity, DEVD-Rh110 fluorescence; actives 0.71% (n = 330,000); inhibition, % at 20 µM; AID 489030; O14727; active = inhibition of at least 40% at 20 µM
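System – cell-free apoptosome with Apaf-1, procaspase-3 and caspase-9 · Buffer or medium – pH 7.5 Hepes buffer with CHAPS, BSA, DTT · Also added – cytochrome c with DEVD-Rh110 · Times – 30 min compound preincubation, 50 min activation, room temperature · Technique – Rh110 fluorescence intensity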
PAFAH2 FP inh – PAFAH2 (human) inhibition | Q99487 | recombinant PAFAH2, FP-rhodamine activity probe, fluorescence polarization | inhibition, % at 3.39 µM | actives 0.99% (n = 340,000) | AID 492956;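 active = inhibition above the mean over all tested compounds plus 3 SD, cut at about 30% in these data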;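 note: inhibitors block probe labeling of enzyme so polarization drops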
TDP2 absorb – TDP2 (human) inhibition, absorbance primary screen; O95551; recombinant TDP2, T5PNP hydrolysis, p-nitrophenol absorbance 415 nm; AID 720702; inhibition, % at 12.8 µM; actives 0.34% (n = 370,000);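 active = inhibition above the mean of all tested compounds plus 3 SD, set per campaign, cut at about 25% in these data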
Target sequence (O95551 whole entry, looked up): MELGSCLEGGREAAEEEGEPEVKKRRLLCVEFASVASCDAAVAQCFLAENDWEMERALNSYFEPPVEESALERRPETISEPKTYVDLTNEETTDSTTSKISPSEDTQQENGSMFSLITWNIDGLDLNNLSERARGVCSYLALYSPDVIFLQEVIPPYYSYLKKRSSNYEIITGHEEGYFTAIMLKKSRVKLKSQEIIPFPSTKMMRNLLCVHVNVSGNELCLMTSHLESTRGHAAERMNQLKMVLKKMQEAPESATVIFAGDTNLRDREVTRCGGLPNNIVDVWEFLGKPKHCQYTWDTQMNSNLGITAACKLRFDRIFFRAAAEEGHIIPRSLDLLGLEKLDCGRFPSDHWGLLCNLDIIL
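Test system: Human TDP2 enzyme | Reagent: 5 mM T5PNP | Compound dosing: 12.8 µM single point, 1% DMSO | Incubation: Enzyme reaction with compound for 2 h at 37 °C | Technique: p-Nitrophenol epi absorbance | Read-out: % inhibition relative to enzyme-containing and enzyme-free wells | Benchmarks: High control without enzyme, low control DMSO plus TDP2 | Replicates: Singlicate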
Apaf-1 inh conf – confirmation of Apaf-1 inhibitors | actives 25% (n = 1,800) | AID 504614 | shares compounds with Apaf-1 inh | reconstituted apoptosome, caspase-3 DEVD-Rh110 fluorescence | inhibition, % at 20 µM;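 active = mean inhibition of at least 40% at 20 µM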
Rh110 quench – Rh110 signal interference in Apaf-1 inhibitor counter-screen | shares compounds with Apaf-1 inh | Rh110 fluorescence interference, quenched caspase reaction | 1,800 tested, under 10 active | activation (fluorescence interference), % at 20 µM;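 active = signal rise of 40% or more at 20 µM, treated as a fluorescence artifact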
Fluor interf inh – counter-screen for Apaf-1 inhibitors: fluorescence interference, dose response | IC50, µM | shares compounds with Apaf-1 inh | 460 tested, under 10 active | fluorescence interference counterscreen, Apaf-1 assay format | AID 588538; call rule not given here
Large screens that a line does not name were inactive (follow-up assays come after a bar, where shown).

Oc1ccc(/C=N/Nc2cc(N3CCOCC3)nc(N3CCOCC3)n2)cc1O	none
COc1cc(C)ccc1OCC(=O)NC1CCCCCC1	none
O=C(NC(N1CCCCCC1)C(Cl)(Cl)Cl)c1ccccc1Cl (stereo unspecified)	none
COc1cc2cc(NC(C)=O)cc(NCc3ccccc3)c2cc1OC	Apaf-1 inh 88 | Apaf-1 inh conf inactive | Rh110 quench inactive | Fluor interf inh inactive
CCCCCCCCCCCCC/C=C/[C@@H](O)[C@@H](N)CO	Apaf-1 inh 79 | Apaf-1 inh conf inactive | Rh110 quench inactive
CC[C@@H](CCCCCCCn1ccc2ccccc21)CCC(=O)N(c1ccccc1)c1ccccc1	none (no result: PAFAH1B3 inh, PAFAH1B2 FP inh, Apaf-1 inh, PAFAH2 FP inh)
Oc1ccc(N=Cc2ccc(OCc3ccccc3)cc2)cc1	PAFAH1B3 inh 28, Apaf-1 inh 93 | Apaf-1 inh conf inactive | Rh110 quench inactive
Cc1cc(C)c2c(c1)C1C=CCC1C(c1ccc(S(=O)(=O)N3CCOCC3)cc1)N2 (stereo unspecified)	none
Cn1c(Cc2ccccc2)n[nH]c1=S	Apaf-1 inh 42 | Apaf-1 inh conf inactive | Rh110 quench inactive
NCC(=O)Nc1ccc(Br)cc1	none
CCCOc1cc(NCc2ccccc2)c2ncn(C(C)C)c2c1	Apaf-1 inh 44 | Apaf-1 inh conf 54 | Rh110 quench inactive | Fluor interf inh inactive
Cc1ccc(NC(=S)Nc2cccc3cnccc23)cc1C	Apaf-1 inh 53 | Apaf-1 inh conf inactive | Rh110 quench inactive
COc1ccc(CC(=O)Nc2ccccc2C(F)(F)F)cc1S(=O)(=O)N1CCOCC1	none (no result: PAFAH1B3 inh, PAFAH1B2 FP inh, Apaf-1 inh, PAFAH2 FP inh)
OCCN1CCCC12CCC(c1ccccc1)CC2 (stereo unspecified)	none (no result: PAFAH1B3 inh, PAFAH1B2 FP inh, Apaf-1 inh, PAFAH2 FP inh)
CC(=O)Nc1ccc(NC2=C/C(=N/S(=O)(=O)c3cccs3)c3ccccc3C2=O)cc1	Apaf-1 inh 90, TDP2 absorb 77 (no result: PAFAH1B3 inh, PAFAH1B2 FP inh, PAFAH2 FP inh) | Apaf-1 inh conf 94 | Rh110 quench inactive | Fluor interf inh inactive
NC1=NC[C@@H](CC2CCCCC2)N1CCc1cc(C(F)(F)F)cc(C(F)(F)F)c1	Apaf-1 inh 79 (no result: TDP2 absorb) | Apaf-1 inh conf 50 | Rh110 quench inactive | Fluor interf inh inactive
N#CC1=C(N)Oc2n[nH]c(-c3cccs3)c2C1c1ccncc1 (stereo unspecified)	none
Oc1ccc(NCc2ccccc2OCc2ccccc2)cc1	Apaf-1 inh 90 | Apaf-1 inh conf inactive | Rh110 quench inactive
O=C(C[C@H]1C[C@H](C(=O)N2CCCCC2)[C@@]2(CCc3ccccc3)c3[nH]c4ccc(Cl)cc4c3CCN2C1=O)NCCCn1ccnc1	Apaf-1 inh 61 | Apaf-1 inh conf inactive | Rh110 quench inactive
CC(C)N(C(=O)[C@H]1C[C@H](CC(=O)NCCC2=CCCCC2)C(=O)N2CCc3c([nH]c4ccc(Cl)cc34)[C@]12C)C(C)C	Apaf-1 inh 44 | Apaf-1 inh conf inactive | Rh110 quench inactive
C[C@H](O)[C@@H]1CN2CCc3ccc(N4CCOCC4)cc3[C@@H]2C[C@@H]1N(C)CC1CCCCC1	none (no result: PAFAH1B3 inh, PAFAH1B2 FP inh, Apaf-1 inh, PAFAH2 FP inh)
Cc1cc(C)n(C(=O)c2ccc(NC(=O)CC(C)C)cc2)n1	none
O=C(C[C@H]1C[C@H](C(=O)N2CCCCC2)[C@@]2(CCc3ccccc3)c3[nH]c4cc(-c5ccco5)ccc4c3CCN2C1=O)NCCN1CCOCC1	Apaf-1 inh 48 | Apaf-1 inh conf inactive | Rh110 quench inactive
CC1CCCN(CCOCCOc2ccc(Br)cc2Cl)C1 (stereo unspecified)	none
CC[C@]12c3[nH]c4ccc(OC)cc4c3CCN1C(=O)C(CC(=O)NC/C=C(\C)CCC=C(C)C)C[C@@H]2C(=O)N1CCN(C(=O)c2ccco2)CC1 (stereo partly specified)	Apaf-1 inh 40 | Apaf-1 inh conf inactive | Rh110 quench inactive
COc1cc(C(=O)OCn2nnc3ccccc3c2=O)cc(OC)c1OC	none
CC(=O)Nc1ccc(NC(=O)C(C)OC(=O)c2ccccc2NS(=O)(=O)c2cccs2)cc1 (stereo unspecified)	none
CC(=O)c1cc2c(cc1NC(=O)CN1CCOCC1)OCO2	none
NS(=O)(=O)c1ccc2c(c1)C1C=CCC1C(C1CC=CCC1)N2 (stereo unspecified)	Apaf-1 inh 47 | Apaf-1 inh conf inactive | Rh110 quench inactive
